ChEMBL document CHEMBL1134364, “Antipsoriatic anthrones with modulated redox properties. 5. Potent inhibition of human keratinocyte growth, induction of keratinocyte differentiation, and reduced membrane damage by novel 10-arylacetyl-1,8-dihydroxy-9(10H)-anthracenones” (J Med Chem, 2001)

What was measured:
[1] = Partition coefficient (logP); type: physicochemical; details: octanol/water
[2] = Concentration required to inhibit 50% growth of HaCaT cells; type: functional, cell-based; details: Homo sapiens
Outline: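 HaCaT keratinocytes treated for 48 h. Proliferation read by counting dispersed cells under phase-contrast microscope. Growth inhibition tested for significance against control, N = 3, P < 0.01.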

[3] = (§1) Cytotoxic activity of LDH(mu) release in HaCaT cells was measured after treatment with 2 uM of the compound; type: functional, Homo sapiens
Outline: (§2)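 HaCaT cells treated with 2 µM compound. Membrane damage read as lactate dehydrogenase activity (mU) released into the culture medium. N = 3, SD < 10%.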

[4] = Induction of Keratinocyte Differentiation in cross-linked envelope assay at 1 uM expressed as difference of the amount of cross-linked protein as a measure of HaCaT keratinocyte differentiation; type: functional, Homo sapiens
Outline: (§3)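 HaCaT cultures were 144 h post-confluent; medium replaced, compound added from DMSO stocks diluted in DMEM (final DMSO 0.2%), controls DMSO or medium alone, 48 h. Cells were detached with trypsin/EDTA, lysed in SDS/β-ME, dot-blotted, TCA-heated, Coomassie-stained and scanned. Value is cross-linked protein minus vehicle, per mg protein (Bradford), mean ± SEM of 3 experiments.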

[5] = Induction of Keratinocyte Differentiation in cross-linked envelope assay at 10 uM expressed as difference of the amount of cross-linked protein as a measure of HaCaT keratinocyte differentiation; type: functional, Homo sapiens; outline: as §3
[6] = (§4) Induction of Keratinocyte Differentiation in cross-linked envelope assay at 5 uM expressed as difference of the amount of cross-linked protein as a measure of HaCaT keratinocyte differentiation; type: functional, Homo sapiens; outline: as §3
[7] = Inhibition of LTB4 biosynthesis in bovine polymorphonuclear leukocytes using nordihydroguaiaretic acid; type: functional, cell-based, Bos taurus
[8] = Deoxyribose degradation activity was measured as hydroxyl radical formation
HaCaT = experiment: as §4; type: cell-based; details: Homo sapiens; outline: as §3
[9] = as §1; type: cell-based; details: human; outline: as §2
[10] = Cytotoxic activity of LDH(mu) release in HaCaT cells was measured after treatment of 2 uM; type: functional, Homo sapiens; outline: as §2

Row | Compound | logP [1] | IC50 [2] [nM] | LDH [3] [MU] | Activity [4] | Activity [5] | Activity [6] | IC50 [7] [nM] | Activity [8] | Activity (ug (mg of protein)-1) (HaCaT) | LDH [9] [MU] | LDH [10] [MU]
1 | COc1ccccc1CC(=O)C1c2cccc(O)c2C(=O)c2c(O)cccc21 | 4.2 | 1600 | 125 |  |  |  |  |  |  |  | 
2 | CCCCOc1ccc(CC(=O)C2c3cccc(O)c3C(=O)c3c(O)cccc32)cc1 | 5.41 | 1200 |  | 2.5 ug (mg of protein)-1 | 3.4 ug (mg of protein)-1 | 3.4 ug (mg of protein)-1 | 1500 | < 0.3 |  |  | 
3 | O=C1c2c(O)cccc2C(C(=O)Cc2ccc(Cl)c(Cl)c2)c2cccc(O)c21 | 4.74 | 1200 |  |  |  |  | 9000 |  |  |  | 
4 | CC(C(=O)C1c2cccc(O)c2C(=O)c2c(O)cccc21)c1ccccc1 (centres undefined) | 4.43 | 1000 |  |  |  |  | 18000 | < 0.3 |  |  | 
5 | CCOC(=O)c1ccc(CC(=O)C2c3cccc(O)c3C(=O)c3c(O)cccc32)cc1 | 4.34 | 1300 |  |  |  |  | 6000 | < 0.3 |  |  | 
6 | O=C1c2c(O)cccc2C(C(=O)Cc2ccc(F)cc2)c2cccc(O)c21 | 4.11 | 2600 |  | 0.6 ug (mg of protein)-1 | 3.5 ug (mg of protein)-1 | 2.4 ug (mg of protein)-1 | 11000 | < 0.3 |  |  | 
7 | O=C1c2c(O)cccc2C(C(=O)Cc2ccc([N+](=O)[O-])cc2)c2cccc(O)c21 |  | 4700 | 179 |  |  |  |  |  |  |  | 
8 | O=C1c2c(O)cccc2C(C(=O)Cc2ccc3c(c2)OCO3)c2cccc(O)c21 | 4.06 | 3300 |  |  |  |  | 1000 | < 0.3 |  |  | 
9 | Nc1ccc(CC(=O)C2c3cccc(O)c3C(=O)c3c(O)cccc32)cc1 | 3.29 | 1200 |  | 0 ug (mg of protein)-1 | 6.6 ug (mg of protein)-1 | 6 ug (mg of protein)-1 | 1000 | 1.43 |  |  | 
10 | O=C1c2c(O)cccc2C(C(=O)Cc2ccc(OCc3ccccc3)cc2)c2cccc(O)c21 |  | 2400 | 202 |  |  |  | 600 | < 0.3 |  |  | 
11 | O=C(O)Cc1ccc(CC(=O)C2c3cccc(O)c3C(=O)c3c(O)cccc32)cc1 | 2.84 | 1700 |  |  |  |  | 3000 | 0.93 |  |  | 
12 | CC(C)(C)c1cc(CC(=O)C2c3cccc(O)c3C(=O)c3c(O)cccc32)cc(C(C)(C)C)c1O |  | 3000 | 199 |  |  |  |  |  |  |  | 
13 | N#Cc1ccc(CC(=O)C2c3cccc(O)c3C(=O)c3c(O)cccc32)cc1 | 3.58 | 3200 |  |  |  |  | 9000 |  |  |  | 
14 | O=C1c2c(O)cccc2C(C(=O)Cc2ccc(Br)cc2)c2cccc(O)c21 | 4.6 | 2900 |  |  |  |  | 700 | < 0.3 |  |  | 
15 | O=C1c2c(O)cccc2C(C(=O)Cc2ccc(O)cc2)c2cccc(O)c21 |  | 1700 | 173 | 2.5 ug (mg of protein)-1 | 6.2 ug (mg of protein)-1 | 5.1 ug (mg of protein)-1 |  |  |  |  | 
16 | CCCOc1ccc(CC(=O)C2c3cccc(O)c3C(=O)c3c(O)cccc32)cc1 | 4.97 | 1600 | 132 |  |  |  | 1000 | < 0.3 |  |  | 
17 | O=C1c2c(O)cccc2C(C(=O)Cc2ccc(C(F)(F)F)cc2)c2cccc(O)c21 | 4.4 | 1600 |  |  |  |  | 11000 |  |  |  | 
18 | CC(C(=O)C1c2cccc(O)c2C(=O)c2c(O)cccc21)c1ccc(C(=O)c2ccccc2)cc1 (centres undefined) | 4.46 | 900 | 191 |  |  |  | 9000 | < 0.3 |  |  | 
19 | O=C1c2c(O)cccc2C(C(=O)Cc2ccc(Cl)cc2)c2cccc(O)c21 | 4.49 | 2200 |  |  |  |  | 1000 | < 0.3 |  |  | 
20 | O=C1c2c(O)cccc2C(C(=O)Cc2c[nH]c3ccccc23)c2cccc(O)c21 | 3.77 | 800 | 174 | 1.8 ug (mg of protein)-1 | 6.2 ug (mg of protein)-1 | 4.9 ug (mg of protein)-1 | 9000 | < 0.3 |  |  | 
21 | COc1ccc(CC(=O)C2c3cccc(O)c3C(=O)c3c(O)cccc32)cc1 |  | 1100 | 143 | 2.3 ug (mg of protein)-1 | 5.8 ug (mg of protein)-1 | 5.3 ug (mg of protein)-1 | 500 |  |  |  | 

Row | Compound | logP [1] | IC50 [2] [nM] | LDH [3] [MU] | Activity [4] | Activity [5] | Activity [6] | IC50 [7] [nM] | Activity [8] | Activity (ug (mg of protein)-1) (HaCaT) | LDH [9] [MU] | LDH [10] [MU]
22 | COC(=O)c1ccc(CC(=O)C2c3cccc(O)c3C(=O)c3c(O)cccc32)cc1 | 4.07 | 1800 | 164 |  |  |  | 12000 | < 0.3 |  |  | 
23 | CSc1ccc(CC(=O)C2c3cccc(O)c3C(=O)c3c(O)cccc32)cc1 | 4.42 | 1600 |  |  |  |  | 6000 |  |  |  | 
24 | CCOc1ccc(CC(=O)C2c3cccc(O)c3C(=O)c3c(O)cccc32)cc1 | 4.51 | 1700 | 142 |  |  |  | 1000 | < 0.3 |  |  | 
25 | CC(C)Cc1ccc(C(C)C(=O)C2c3cccc(O)c3C(=O)c3c(O)cccc32)cc1 (centres undefined) | 5.57 | 3500 |  |  |  |  |  |  |  |  | 
26 | O=C1c2c(O)cccc2C(C(=O)Cc2ccccc2Nc2c(Cl)cccc2Cl)c2cccc(O)c21 | 3.91 | 1300 | 247 |  |  |  | 3000 | 0.45 |  |  | 
27 | CC(C)(C)OC(=O)Nc1ccc(CC(=O)C2c3cccc(O)c3C(=O)c3c(O)cccc32)cc1 | 4.17 | 1800 |  |  |  |  | 2000 | 0.97 |  |  | 
28 | COc1cccc(COc2ccc(CC(=O)C3c4cccc(O)c4C(=O)c4c(O)cccc43)cc2)c1 | 5.19 | 1000 | 159 |  |  |  | 1000 | < 0.3 |  |  | 
29 | CC(C)Oc1ccc(CC(=O)C2c3cccc(O)c3C(=O)c3c(O)cccc32)cc1 | 4.59 | 1800 |  |  |  |  | 15000 | < 0.3 |  |  | 
30 | CN(O)C(=O)Cc1ccc(CC(=O)C2c3cccc(O)c3C(=O)c3c(O)cccc32)cc1 | 3.02 | 700 |  | 2.8 ug (mg of protein)-1 | 6.2 ug (mg of protein)-1 |  | 50 | 0.51 | 5.5 | 199 | 
31 | COc1ccc(CC(=O)C2c3cccc(O)c3C(=O)c3c(O)cccc32)cc1O | 3.41 | 1900 |  |  |  |  | 8000 |  |  |  | 
32 | Cc1ccc(CC(=O)C2c3cccc(O)c3C(=O)c3c(O)cccc32)cc1 | 4.54 | 700 | 145 | 2.1 ug (mg of protein)-1 | 5.1 ug (mg of protein)-1 | 4.2 ug (mg of protein)-1 |  |  |  |  | 
33 | O=C1c2ccccc2Cc2ccccc21 [ANTHRONE] |  |  |  | 0.5 ug (mg of protein)-1 | 0.8 ug (mg of protein)-1 | 0.3 ug (mg of protein)-1 |  |  |  |  | 
34 | O=C1c2cccc(O)c2C(=O)c2c(O)cccc21 [DANTHRON] |  |  |  | 0.6 ug (mg of protein)-1 | 0 ug (mg of protein)-1 | -0.1 ug (mg of protein)-1 |  |  |  |  | 
35 | COc1ccc(COc2ccc(CC(=O)C3c4cccc(O)c4C(=O)c4c(O)cccc43)cc2)cc1 | 4.91 | 3200 |  |  |  |  | 1500 | < 0.3 |  |  | 
36 | COc1cccc(CC(=O)C2c3cccc(O)c3C(=O)c3c(O)cccc32)c1 | 4.16 | 2700 |  |  |  |  | 3000 | < 0.3 |  |  | 
37 | O=C1c2c(O)cccc2Cc2cccc(O)c21 [ANTHRALIN] |  | 700 |  | 3.7 ug (mg of protein)-1 | 5.8 ug (mg of protein)-1 | 4.9 ug (mg of protein)-1 |  |  |  |  | 294
38 | CN(C)c1ccc(CC(=O)C2c3cccc(O)c3C(=O)c3c(O)cccc32)cc1 | 4.42 | 1300 |  |  |  |  | 6000 |  |  |  | 
39 | O=C1c2c(O)cccc2C(C(=O)Cc2ccc(-c3ccccc3)cc2)c2cccc(O)c21 | 5.02 | 2200 |  | 1.8 ug (mg of protein)-1 | 4.6 ug (mg of protein)-1 | 3.8 ug (mg of protein)-1 | 7000 | < 0.3 |  |  | 
40 | COc1ccc(CC(=O)C2c3cccc(O)c3C(=O)c3c(O)cccc32)cc1OC | 3.77 | 4200 |  |  |  |  | 22000 | 0.86 |  |  | 
41 | O=C1c2c(O)cccc2C(C(=O)Cc2ccc(I)cc2)c2cccc(O)c21 | 4.8 | 3100 |  |  |  |  | 1500 | < 0.3 |  |  | 
42 | O=C1c2c(O)cccc2C(Cc2ccccc2)c2cccc(O)c21 |  |  |  | -1 ug (mg of protein)-1 | 0.9 ug (mg of protein)-1 | -0.8 ug (mg of protein)-1 |  |  |  |  | 
